Series [1] can be described thus: Metal chelating activity of compound assessed as compound-Cu2+ complex formation at 1 mM after 10 mins in presence of CuSO4.5H2O by complexometric indicator murexide based UV-Vis spectrophotometric analysis. It counts as physicochemical. The note with it: 1000 µM. The essentials:
(§1)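 Compound (0.02-2 mM) incubated with CuSO4 (120 µM) for 10 min at rt, in 10 mM hexamine/HCl with 10 mM KCl (pH 5.0), or in buffer/MeOH 75:25 for poorly soluble compounds. Murexide added, 1 min more. The A485/A520 ratio gives free Cu2+ from a CuSO4 calibration curve (0-125 µM). % chelation is taken by difference from the no-compound control; triplicates.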

Series [2] can be described thus: Reactive carbonyl species trapping activity of compound assessed as MDA adduct formation at 10 mM preincubated for 24 hrs with MDA measured after 5 hrs by LCMS analysis. It is filed as physicochemical. As to conditions: 10000 µM.
Series [3] can be described thus: Metal chelating activity of compound assessed as compound-Cu2+ complex formation at 0.5 mM after 10 mins in presence of CuSO4.5H2O by complexometric indicator murexide based UV-Vis spectrophotometric analysis. The note with it: 500 µM. It counts as physicochemical. The essentials:
as §1

Series [4] is described as follows: Reactive carbonyl species trapping activity of compound assessed as MGO adduct formation at 10 mM preincubated for 24 hrs with MGO measured after 24 hrs by LCMS analysis. It is filed as physicochemical. The note with it: 10000 µM.
A short description of series [5]: Reactive carbonyl species trapping activity of compound assessed as MDA adduct formation at 10 mM preincubated for 24 hrs with MDA measured after 1 hr by LCMS analysis. It is filed as physicochemical. As to conditions: 10000 µM.
The nature of series [6]: Metal chelating activity of compound assessed as compound-Cu2+ complex formation at 0.05 mM after 10 mins in presence of CuSO4.5H2O by complexometric indicator murexide based UV-Vis spectrophotometric analysis. It counts as physicochemical. The note with it: 50 µM. The essentials:
as §1

The nature of series [7]: Reactive carbonyl species trapping activity of compound assessed as MDA adduct formation at 10 mM preincubated for 24 hrs with MDA measured after 0.25 hrs by LCMS analysis. The note with it: 10000 µM. It is filed as physicochemical.
The nature of series [8]: Antioxidant activity assessed as inhibition of AAPH-induced peroxyl radical generation measured as trolox equivalent at 10 uM preincubated for 30 mins followed by AAPH addition measured evey 60 secs for 60 cycles by ORAC-FL assay. It counts as functional. As to conditions: in the assay text read “90 secs” for “60 secs”. In a few lines:
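Fluorescein (12 nM) preincubated with compound (1-20 µM) or Trolox standard (1-50 µM) in D-PBS, at least 30 min at 37 °C. Reaction started with AAPH (30 mM). Fluorescence (ex 485/em 520 nm) read every 90 s for 60 cycles. Net AUC is converted to Trolox equivalents via the Trolox calibration line. Values are reported at 10 µM, from at least three independent experiments in triplicate.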

Series [9] is described as follows: Reactive carbonyl species trapping activity of compound assessed as MDA adduct formation at 10 mM preincubated for 24 hrs with MDA measured after 24 hrs by LCMS analysis. It counts as physicochemical. As to conditions: 10000 µM.
The nature of series [10]: Reactive carbonyl species trapping activity of compound assessed as MGO adduct formation at 10 mM preincubated for 24 hrs with MGO measured after 1 hr by LCMS analysis. It counts as physicochemical. As to conditions: 10000 µM.
The species entered for a further series is Rattus norvegicus. Put plainly: Cytotoxicity against rat […] PC12 cells assessed as reduction in cell viability at 10 to 100 uM after 24 hrs by WST8-based CCK8 assay. It is filed as toxicity. The note with it: pc-12, 24 h. The essentials:
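PC12 Adh cells (rat pheochromocytoma-derived) grown in F-12K with 2.5% FBS, 15% horse serum and pen/strep at 37 °C, 5% CO2. Seeded at 5×10^3 cells/well; treated at 80% confluency with 10 or 100 µM for 24 h. 10% DMSO served as positive cytotoxicity control. CCK-8 added for 1 h at 37 °C, absorbance read at 450 nm. Viability given as % of untreated cells; at least three experiments in triplicate.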
On the technique in general: Formazan colour is commonly taken as a measure of viable cells.

The nature of series [11]: Reactive carbonyl species trapping activity of compound assessed as MGO adduct formation at 10 mM preincubated for 24 hrs with MGO measured after 0.5 hrs by LCMS analysis. It is filed as physicochemical. As to conditions: 10000 µM.
Series [12] in a line: Reactive carbonyl species trapping activity of compound assessed as MGO adduct formation at 10 mM preincubated for 24 hrs with MGO measured after 5 hrs by LCMS analysis. It counts as physicochemical. The note with it: 10000 µM.
A short description of series [13]: Metal chelating activity of compound assessed as compound-Cu2+ complex formation at 2 mM after 10 mins in presence of CuSO4.5H2O by complexometric indicator murexide based UV-Vis spectrophotometric analysis. It counts as physicochemical. As to conditions: 2000 µM. The essentials:
as §1

The nature of series [14]: Metal chelating activity of compound assessed as compound-Cu2+ complex formation at 0.02 mM after 10 mins in presence of CuSO4.5H2O by complexometric indicator murexide based UV-Vis spectrophotometric analysis. It is filed as physicochemical. As to conditions: 20 µM. In a few lines: as §1
A short description of series [15]: Reactive carbonyl species trapping activity of compound assessed as MDA adduct formation at 10 mM preincubated for 24 hrs with MDA measured after 0.5 hrs by LCMS analysis. The note with it: 10000 µM. It is filed as physicochemical.
Series [16] is described as follows: Metal chelating activity of compound assessed as compound-Cu2+ complex formation at 200 uM after 10 mins in presence of CuSO4.5H2O by complexometric indicator murexide based UV-Vis spectrophotometric analysis. It is filed as physicochemical. The essentials:
as §1

Series [17] in a line: Metal chelating activity of compound assessed as compound-Cu2+ complex formation at 0.08 mM after 10 mins in presence of CuSO4.5H2O by complexometric indicator murexide based UV-Vis spectrophotometric analysis. It is filed as physicochemical. As to conditions: 80 µM. The essentials:
as §1

Series [18] can be described thus: Metal chelating activity of compound assessed as compound-Cu2+ complex formation at 0.1 mM after 10 mins in presence of CuSO4.5H2O by complexometric indicator murexide based UV-Vis spectrophotometric analysis. It is filed as physicochemical. As to conditions: 100 µM. In a few lines:
as §1

Series [19] in a line: Reactive carbonyl species trapping activity of compound assessed as MGO adduct formation at 10 mM preincubated for 24 hrs with MGO measured after 15 mins by LCMS analysis. It counts as physicochemical. The note with it: 0.25 h, 10000 µM.
The nature of series [20]: Reactive carbonyl species trapping activity of compound assessed as MGO adduct formation at 10 mM preincubated for 24 hrs with MGO measured after 0.25 hrs by LCMS analysis. It is filed as physicochemical. As to conditions: 10000 µM.

For `Cl.Cl.NCC(N)C(=O)N1CCNCC1` (stereo not drawn), the Activity was 51.61% in series [1]; 100% in series [2]; 40.27% in series [3]; 82% in series [4]; 100% in [5]; 7.07% in series [6]. Moreover, the Activity in series [7] is listed as 100%; in series [9], 100%; in series [10], 37%; in the series listed under Rattus norvegicus, “Non-Toxic”; in series [11] it was 33%; in series [12] it was 51%. The Activity is listed as 62.15% in series [13]; 3.25% in [14]; 100% in [15]; 23.6% in series [16]; 10.65% in series [17]; 13.97% in series [18]. Also, the Activity (umolequiv/umol) in series [8] is 0.
On to `COc1cc(/C=C/C(=O)NCCCCC(N)CN)ccc1O.Cl.Cl` (stereo not drawn), for which the Activity in [1] is reported as 52.15%; in series [2] it was 24%; in series [3], 42.89%; in series [4] it was 100%; in series [5], 17%; in [6] it was 7.96%. Besides, the Activity is reported as 17% in series [7]; 100% in [19]; 100% in series [9]; 100% in series [10]; “Non-Toxic” in the series filed under Rattus norvegicus; 100% in series [11]. Besides, the Activity in series [20] is on record as 100%; in series [12], 100%; in series [13] it was 59.06%; in series [14] it was 5.39%; in series [15] it was 17%; in series [17], 12.17%. Moreover, the Activity in [18] is listed as 15.88%. Moreover, the Activity (umolequiv/umol) in series [8] amounted to 1.5.
For the compound `Cl.Cl.NCC(N)CCC(=O)N1CCN(C(=O)CCn2cccc(O)c2=O)CC1` (stereo not drawn), the Activity worked out at 74.59% in [1]; 85% in [2]; 71.58% in [3]; 98% in series [4]; 81% in series [5]; 23.88% in [6]. Moreover, the Activity in series [7] is reported as 74%; in series [19], 97%; in [9], 84%; in series [10], 98%; in the series listed under Rattus norvegicus it was “Non-Toxic”; in series [11] it was 97%. Besides, the Activity in series [20] amounted to 97%; in [12], 99%; in series [13], 76.53%; in [14] it was 11.76%; in [15], 76%; in series [16] it was 53.23%. In addition, the Activity is reported as 31.08% in series [17] and 36.03% in series [18]. The Activity (umolequiv/umol) in series [8] was determined as 0.99.
As to `Cl.Cl.NCC(N)CCCNC(=O)CCn1cccc(O)c1=O` (stereo not drawn), the Activity in [1] was 76.43%; in series [2] it was 75%; in series [3], 73.21%; in series [4] it was 98%; in series [5] it was 7%; in series [6] it was 24.84%. The Activity is on record as 0% in [7]; 97% in [19]; 86% in series [9]; 98% in series [10]; “Non-Toxic” in the series listed under Rattus norvegicus; 100% in series [11]. In addition, the Activity in series [20] amounted to 97%; in series [12] it was 99%; in series [13], 76.75%; in [14], 12.16%; in series [15], 4%; in series [16], 59.96%. For the same compound, the Activity in [17] was found to be 35.49%; in [18], 40.8%. In [8], the Activity (umolequiv/umol) turned out to be 1.03.
On to `Cl.Cl.NCC(N)CCC(=O)N1CCN(C(=O)c2cc(O)c(O)c(O)c2)CC1` (stereo not drawn), for which the Activity was 78.48% in [1]; 69% in series [2]; 74.33% in [3]; 100% in series [4]; 68% in series [5]; 14% in series [6]. For the same compound, the Activity in series [7] is on record as 50%; in series [19], 81%; in [9], 87%; in series [10] it was 87%; in the series filed under Rattus norvegicus it was “Non-Toxic”; in series [11] it was 85%. Further, the Activity in series [20] came out at 81%; in series [12], 88%; in series [13], 76.14%; in [14], 5.71%; in [15] it was 67%; in series [16], 52.75%. Also, the Activity was found to be 22.88% in [17] and 29.96% in series [18]. The Activity (umolequiv/umol) in [8] was determined as 0.89.
`Cc1c(O)c(=O)ccn1CCC(=O)NCCCCC(N)CN.Cl.Cl` (stereo not drawn): the Activity in series [1] came to 96%; in series [2], 89%; in [3], 91.66%; in series [4], 100%; in series [5], 88%; in series [6], 38.95%. Further, the Activity is given as 86% in [7]; 99% in [19]; 92% in series [9]; 99% in series [10]; “Non-Toxic” in the series filed under Rattus norvegicus; 99% in series [11]. For the same compound, the Activity is reported as 99% in series [20]; 99% in [12]; 97.73% in [13]; 21.31% in [14]; 88% in series [15]; 74.7% in series [16]. The Activity amounted to 48.35% in series [17] and 52.98% in series [18]. The Activity (umolequiv/umol) in series [8] worked out at 1.24.

Source of the values: ChEMBL document CHEMBL3865830, “Multifunctional diamine AGE/ALE inhibitors with potential therapeutical properties against Alzheimer's disease” (Eur J Med Chem, 2016).
